# In ChEMBL document CHEMBL5360543, “Designed multiple ligands for the treatment of type 2 diabetes mellitus and its complications: Discovery of (5-arylidene-4-oxo-2-thioxothiazolidin-3-yl)alkanoic acids active as novel dual-targeted PTP1B/AKR1B1 inhibitors” (Eur J Med Chem, 2023):
# Calls of active or inactive are those of the source. No cut-off for these calls is given here.
# Legend:
# [1] = target: T1, Aldo-keto reductase family 1 member B1 (Homo sapiens, UniProt P15121); experiment: Inhibition of human recombinant AKR1B1 expressed in Escherichia coli BL21(DE3)pLysS using L-idose as substrate by NADPH oxidation based absorbance analysis
# [2] = target: T2, Tyrosine-protein phosphatase non-receptor type 1 (Homo sapiens) (UniProt P18031); experiment: Inhibition of N-terminal polyHis-tagged human PTP1B1 (1 to 303 residues) expressed in Escherichia coli BL21(DE3)pLysS assessed as enzyme residual activity using pNPP as substrate at 5 uM by spectrophotometric analysis
# T2 sequence (whole entry): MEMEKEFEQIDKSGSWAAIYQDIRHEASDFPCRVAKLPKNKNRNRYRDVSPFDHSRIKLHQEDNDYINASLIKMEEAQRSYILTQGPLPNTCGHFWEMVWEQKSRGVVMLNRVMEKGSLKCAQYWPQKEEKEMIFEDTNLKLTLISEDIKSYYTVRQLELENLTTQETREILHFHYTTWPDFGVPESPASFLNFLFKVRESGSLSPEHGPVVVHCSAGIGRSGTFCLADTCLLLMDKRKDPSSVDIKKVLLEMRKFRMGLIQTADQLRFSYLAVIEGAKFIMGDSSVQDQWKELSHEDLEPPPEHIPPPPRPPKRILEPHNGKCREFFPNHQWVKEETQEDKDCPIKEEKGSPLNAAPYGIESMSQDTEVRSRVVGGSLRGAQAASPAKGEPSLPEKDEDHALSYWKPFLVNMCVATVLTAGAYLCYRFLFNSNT
# How it was run: (§1)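 His-tagged human PTP1B (1–303) from E. coli BL21(DE3)pLysS, assayed in 0.075 M β,β-dimethylglutarate pH 7.0 with 1 mM EDTA, 0.1 mM DTT and pNPP. Reaction stopped with 0.1 M KOH; p-nitrophenol read at 400 nm. IC50 from 15–16 inhibitor concentrations in triplicate, normalized to control, fitted by nonlinear regression. Single-point residual activity at 5 µM.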
# C2C12 [3] = experiment: Insulin-mimetic activity in mouse C2C12 cells assessed as stimulation of 2-NBDG uptake at 20 uM pretreated with compound and insulin for 15 mins followed by 2-NBDG addition and measured after 3 hrs by flow cytometry; format: functional, cell-based; details: time 195.0 min
# How it was run: (§2)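 C2C12 cells serum-starved 24 h, then 15 min with 10 nM insulin, 20 µM compound, or both. Washed, then 3 h in starvation medium containing 40 µM 2-NBDG. Trypsinized, washed, and fluorescence measured by flow cytometry. Quadruplicate; mean fluorescence ± SD.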
# [4] = target: T3, Tyrosine-protein phosphatase non-receptor type 2 (Homo sapiens, UniProt P17706); experiment: Inhibition of N-terminal polyHis-tagged human recombinant TC-PTPb (1 to 415 residues) expressed in Escherichia coli BL21(DE3)pLysS
# T3 sequence (P17706 whole entry): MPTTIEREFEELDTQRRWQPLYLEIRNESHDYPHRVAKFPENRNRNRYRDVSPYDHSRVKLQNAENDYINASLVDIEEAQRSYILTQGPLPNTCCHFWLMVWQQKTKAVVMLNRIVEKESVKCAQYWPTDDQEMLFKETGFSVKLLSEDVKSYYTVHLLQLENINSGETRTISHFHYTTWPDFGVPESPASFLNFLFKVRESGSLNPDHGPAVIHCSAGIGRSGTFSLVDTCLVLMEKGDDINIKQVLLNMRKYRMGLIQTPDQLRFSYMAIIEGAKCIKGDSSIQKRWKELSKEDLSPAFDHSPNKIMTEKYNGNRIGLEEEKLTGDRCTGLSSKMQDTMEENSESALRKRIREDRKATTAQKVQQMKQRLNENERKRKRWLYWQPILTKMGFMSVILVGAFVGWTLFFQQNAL
# [5] = target: T1, Aldo-keto reductase family 1 member B1; experiment: Ratio of Ki for human recombinant AKR1B1 expressed in Escherichia coli BL21(DE3)pLysS assessed as apparent dissociation constant for EI complex to Ki for human recombinant AKR1B1 expressed in Escherichia coli BL21(DE3)pLysS assessed as apparent dissociation constant for ESI complex
# How it was run: (§3)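 AKR1B1 rates measured at varied L-idose concentrations with and without several inhibitor concentrations, then Lineweaver–Burk analysis. […] Tight binders fitted with the Morrison equation, KM for L-idose taken as 3.8 mM. At least three independent experiments.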
# [6] = target: T4, Tyrosine-protein phosphatase non-receptor type 1 (Homo sapiens, UniProt P18031); experiment: Inhibition of N-terminal polyHis-tagged human PTP1B1 (1 to 303 residues) expressed in Escherichia coli BL21(DE3)pLysS using pNPP as substrate by spectrophotometric analysis; how it was run: as §1
# T4 sequence (P18031 whole entry): T2 sequence (whole entry)
# [7] = target: T4, Tyrosine-protein phosphatase non-receptor type 1; experiment: Non-competitive inhibition of N-terminal polyHis-tagged human PTP1B1 (1 to 303 residues) expressed in Escherichia coli BL21(DE3)pLysS assessed as apparent dissociation constant for EI complex using pNPP as substrate by Lineweaver-Burk plot analysis
# How it was run: (§4)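 PTP1B initial pNPP hydrolysis rates measured at seven pNPP concentrations (0.5–25 mM) and at least three inhibitor concentrations, in triplicate. Data fitted to Michaelis–Menten; KM and Vmax dependence on inhibitor analysed by Lineweaver–Burk plots.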
# C2C12 [8] = experiment: Cytotoxicity against mouse C2C12 cells assessed as reduction in cell viability at 20 uM incubated for 24 hrs by MTT assay; format: toxicity, cell-based; details: c2c12, 24 h
# How it was run: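 C2C12 myoblasts were differentiated for 96 h in DMEM with 2% horse serum, then held 24 h in complete medium with 20 µM compound, DMSO vehicle as control. MTT 0.5 mg/mL was added, cells lysed in DMSO, absorbance read, and values normalized to vehicle. Quadruplicate, mean ± SD (n = 4).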
# [9] = target: T1, Aldo-keto reductase family 1 member B1; experiment: Inhibition of AKR1B1 in human HLE cells assessed as inhibition of glucose-induced sorbitol accumulation at 2 uM incubated for 24 hrs in presence of glucose; format: cell-based
# How it was run: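 HLE cells held 24 h in 75 mM D-glucose with or without 2 µM compound; 10 µM sorbinil as reference. Lysates from freeze/thaw and 10,000 × g spin were treated with perchloric acid and neutralized with KOH. Sorbitol assayed and expressed as nmol/mg protein (Bradford). Mean ± SEM of six measurements; one-way ANOVA with Tukey.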
# C2C12 [10] = experiment: Effect on total Akt protein expression in mouse C2C12 cells at 20 uM incubated for 15 mins in presence of insulin by SDS-PAGE analysis; format: functional, cell-based
# How it was run: (§5)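 C2C12 cells starved 24 h, then given 10 nM insulin, 20 µM compound, or both, for 15 min. Washed in cold PBS, lysed in 1X Laemmli buffer, run on SDS-PAGE, blotted to PVDF. Probed with antibodies to phospho-Akt and total Akt, with actin as loading control. Bands quantified; triplicate, mean ± SD (n = 3).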
# [11] = target: T1, Aldo-keto reductase family 1 member B1; experiment: Mixed non-competitive inhibition of human recombinant AKR1B1 expressed in Escherichia coli BL21(DE3)pLysS assessed as apparent dissociation constant for ESI complex using L-idose as substrate by secondary plot analysis; how it was run: as §3
# HLE = experiment: Cytotoxicity against human HLE cells assessed as reduction in cell viability at 2 uM incubated for 24 to 48 hrs by MTT assay; format: toxicity, cell-based; details: time 24-48 hrs
# How it was run: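 HLE lens epithelial B3 cells in MEM with 20% FBS at 37 °C, exposed 24 and 48 h to compound in 0.05% DMSO. Then 1 h in MTT 0.5 mg/mL in phosphate buffer pH 7.4, formazan dissolved in 0.04 N HCl/isopropanol, absorbance 563 nm. Mean ± SEM of eleven independent measurements; Student's t test versus untreated cells.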
# [12] = target: T1, Aldo-keto reductase family 1 member B1; experiment: Reversible inhibition of human recombinant AKR1B1 expressed in Escherichia coli BL21(DE3)pLysS assessed as recovery of enzyme activity using L-idose as substrate measured after extensive dialysis by NADPH oxidation based absorbance analysis; design: scale not given: the % may be the effect or the level left
# [13] = target: T1, Aldo-keto reductase family 1 member B1; experiment: Mixed non-competitive inhibition of human recombinant AKR1B1 expressed in Escherichia coli BL21(DE3)pLysS assessed as apparent dissociation constant for EI complex using L-idose as substrate by secondary plot analysis; how it was run: as §3
# [14] = target: T5, Tyrosine-protein phosphatase non-receptor type 1 (Mus musculus) (UniProt P35821); experiment: Inhibition of PTP1B in mouse C2C12 cells assessed as increase in Akt phosphorylation by measuring increase in ratio of pAkt to Akt at 20 uM treated for 15 mins by western blot analysis; format: cell-based; how it was run: as §5
# T5 sequence (whole entry): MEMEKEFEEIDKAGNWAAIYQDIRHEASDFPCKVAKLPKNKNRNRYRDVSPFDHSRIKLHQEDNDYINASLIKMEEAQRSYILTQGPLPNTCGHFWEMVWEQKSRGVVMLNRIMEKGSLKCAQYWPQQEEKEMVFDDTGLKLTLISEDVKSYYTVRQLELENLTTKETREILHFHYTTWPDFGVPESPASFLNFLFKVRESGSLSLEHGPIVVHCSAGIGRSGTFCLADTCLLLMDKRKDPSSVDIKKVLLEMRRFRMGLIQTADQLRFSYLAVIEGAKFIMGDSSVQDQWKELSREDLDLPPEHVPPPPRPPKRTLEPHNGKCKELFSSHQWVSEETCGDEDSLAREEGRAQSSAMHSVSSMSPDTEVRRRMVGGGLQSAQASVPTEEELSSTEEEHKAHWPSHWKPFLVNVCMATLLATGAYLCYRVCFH
# [15] = target: T5, Tyrosine-protein phosphatase non-receptor type 1 (Mus musculus); experiment: Inhibition of PTP1B in mouse C2C12 cells assessed as potentiation of insulin-induced Akt phosphorylation by measuring increase in ratio of pAkt to Akt at 20 uM treated for 15 mins in presence of insulin by western blot analysis; format: cell-based; how it was run: as §5
# C2C12 [16] = experiment: Effect on total Akt protein expression in mouse C2C12 cells at 20 uM incubated for 15 mins by SDS-PAGE analysis; format: functional, cell-based; how it was run: as §5
# [17] = target: T2, Tyrosine-protein phosphatase non-receptor type 1 (Homo sapiens); experiment: Reversible inhibition of N-terminal polyHis-tagged human PTP1B1 (1 to 303 residues) expressed in Escherichia coli BL21(DE3)pLysS using pNPP as substrate pretreated with enzyme for 60 mins followed by 400-fold dilution with buffer containing substrate and measured after 15 mins by spectrophotometric analysis; details: time 75.0 min
# How it was run: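 PTP1B incubated 60 min at 37 °C with saturating inhibitor, then diluted 400-fold into assay buffer containing 2.5 mM pNPP. Stopped after 15 min with 0.2 M KOH; absorbance read at 400 nm. Normalized to enzyme diluted with DMSO; mean ± SEM (n = 3).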
# C2C12 [18] = experiment: Insulin-mimetic activity in mouse C2C12 cells assessed as stimulation of 2-NBDG uptake at 20 uM pretreated with compound for 15 mins followed by 2-NBDG addition and measured after 3 hrs by flow cytometry; format: functional, cell-based; details: time 195.0 min; how it was run: as §2
# [19] = target: T4, Tyrosine-protein phosphatase non-receptor type 1; experiment: Non-competitive inhibition of N-terminal polyHis-tagged human PTP1B1 (1 to 303 residues) expressed in Escherichia coli BL21(DE3)pLysS assessed as apparent dissociation constant for ESI complex using pNPP as substrate by Lineweaver-Burk plot analysis; how it was run: as §4
IC50 [1],Activity [2],IC50 [4],Ratio Ki [5],IC50 [6],Ki [7],inhibition [9],Ki [11],Activity [12],Ki [13],inhibition [14],inhibition [15],inhibition [17],Ki [19],Structure (SMILES),Activity (C2C12 [3]),Activity (C2C12 [8]),Activity (C2C12 [10]),Activity (HLE),Activity (C2C12 [16]),Activity (C2C12 [18])
1.2 µM,67.6%,,,,,,,,,,,,,O=C(O)CCN1C(=O)/C(=C/c2cccc(OCCCc3ccccc3)c2)SC1=S,,,,,,
0.06 µM,,9 µM,2,4.3 µM,4.6 µM,Active,0.03 µM,> 90%,0.08 µM,Active,Active,Active,4.3 µM,O=C(O)CN1C(=O)/C(=C/c2cccc(OCCCCc3ccccc3)c2)SC1=S,Active,Non-Toxic,inactive,Non-Toxic,inactive,Active
0.08 µM,100%,,,,,,,,,,,,,O=C(O)CN1C(=O)/C(=C/c2cccc(OCCCOc3ccccc3)c2)SC1=S,,,,,,
